ChEMBL document CHEMBL1212693, “Dorsomorphin inhibits BMP signals required for embryogenesis and iron metabolism” (Nat Chem Biol, 2008)
Active and inactive are the calls of the source. The calls are words filed in the database; no cut-off is given here.

Experiments:
Mus musculus [1] = species: Mus musculus; assay: Inhibition of ALK3-mediated Smad-8 phosphorylation in BMPR2 deficient mouse PASMC at 10 uM by immunoblot analysis
Method in brief: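 BMPR-II–deficient mouse PASMCs (RPMI, 10% FBS) transiently transfected with constitutively active ALK2, ALK3 or ALK6 cDNA, or plasmid-only control. Incubated with or without compound (10 µM). Extracts lysed in SDS buffer, run on SDS-PAGE and immunoblotted for phospho-SMAD1/5/8; quantitated by phosphorimager.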

Danio rerio [2] = species: Danio rerio; assay: Inhibition of BMPR1 in zebrafish assessed as penetrance of normal embryonic axis dorsalization at 1 uM treated at 3 hrs post-fertilization measured at 48 hrs; design: scale not given: the % may be the effect or the level left
Danio rerio [3] = species: Danio rerio; assay: Inhibition of BMPR1 in zebrafish assessed as penetrance of moderate embryonic axis dorsalization at 10 uM treated at 4 to 8 hrs post-fertilization measured at 48 hrs; design: scale not given: the % may be the effect or the level left
Method in brief: (§1)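 Compound added at the stated times and concentrations. Gross morphology scored visually at up to 48 h.p.f. for dorsalization of the embryonic axis.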

Mus musculus [4] = species: Mus musculus; assay: Inhibition of BMPR1-mediated Smad-1 phosphorylation in BMP4-stimulated mouse BMPR2 deficient PASMC at 4 uM treated 30 mins before BMP4 challenge measured after 30 mins by immunoblot analysis
Method in brief: (§2)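 PASMCs (wild-type or BMPR-II–deficient) were kept 24 h in RPMI with 0.5% FCS, preincubated 30 min with compound or vehicle, then stimulated 30 min with recombinant BMP (10 ng ml−1). Extracts in SDS-lysis buffer were immunoblotted for phospho-SMAD1/5/8, with total SMAD1 and α-tubulin as loading controls. Bands were quantitated by phosphorimager.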

Danio rerio [5] = species: Danio rerio; assay: Inhibition of BMPR1 in zebrafish assessed as penetrance of normal embryonic axis dorsalization at 5 uM treated at 3 hrs post-fertilization measured at 48 hrs; design: scale not given: the % may be the effect or the level left
Danio rerio [6] = species: Danio rerio; assay: Inhibition of BMPR1 in zebrafish assessed as penetrance of normal embryonic axis dorsalization at 0.2 uM treated at 3 hrs post-fertilization measured at 48 hrs; design: scale not given: the % may be the effect or the level left
Danio rerio [7] = species: Danio rerio; assay: Inhibition of BMPR1 in zebrafish assessed as penetrance of normal embryonic axis dorsalization at 0.5 uM treated at 3 hrs post-fertilization measured at 48 hrs; design: scale not given: the % may be the effect or the level left
Danio rerio [8] = species: Danio rerio; assay: Inhibition of BMPR1 in zebrafish assessed as penetrance of normal embryonic axis dorsalization at 10 uM treated continuously from 8 hrs post-fertilization measured at 48 hrs; design: scale not given: the % may be the effect or the level left
Danio rerio [9] = species: Danio rerio; assay: Inhibition of BMPR1 in zebrafish assessed as increase in myod expression at 10 uM treated at 12 hrs post-fertilization measured at 48 hrs
Mus musculus [10] = species: Mus musculus; assay: Inhibition of ALK3-mediated Id1 promoter activity in BMPR2 deficient mouse PASMC at 10 uM by immunoblot analysis
Method in brief: (§3)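 BMPR-II–deficient mouse PASMCs at 50% confluence co-transfected with Id1 promoter firefly luciferase (BRE-Luc, 0.3 µg), caALK2, caALK3 or caALK6 (0.6 µg), and pRL-TK Renilla (0.2 µg). Compound (4–10 µM) or vehicle added 1 h after transfection. Activity read as firefly/Renilla ratio by dual luciferase assay; n = 3, mean ± s.d.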

Danio rerio [11] = species: Danio rerio; assay: Inhibition of BMPR1 in zebrafish assessed as severity of embryonic axis dorsalization at 5 uM treated at 3 hrs post-fertilization measured at 48 hrs; design: scale not given: the % may be the effect or the level left
Mus musculus [12] = species: Mus musculus; assay: Inhibition of BMPR1-mediated Smad-8 phosphorylation in BMP4-stimulated mouse PASMC at 100 to 200 ng/ml treated 30 mins before BMP4 challenge measured after 30 mins by immunoblot analysis
Method in brief: (§4)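 Mouse PASMCs were held 24 h in RPMI with 0.5% FCS. They were preincubated 30 min with test agent, noggin or vehicle, then exposed to recombinant BMP4 for 30 min. SDS lysates were immunoblotted for phospho-SMAD1/5/8 and bands quantified by phosphorimager. Dose-dependence was fitted as a Hill plot.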

Danio rerio [13] = species: Danio rerio; assay: Inhibition of BMPR1 in zebrafish assessed as penetrance of moderate embryonic axis dorsalization at 10 uM treated continuously from 10 hrs post-fertilization measured at 48 hrs; design: scale not given: the % may be the effect or the level left; method in brief: as §1
Mus musculus [14] = species: Mus musculus; assay: Inhibition of BMPR1-mediated Smad-5 phosphorylation in BMP7-stimulated mouse PASMC at 4 uM treated 30 mins before BMP7 challenge measured after 30 mins by immunoblot analysis
Method in brief: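 Wild-type mouse PASMCs were kept in RPMI with 0.5% FCS for 24 h. They were preincubated with compound or vehicle for 30 min, then stimulated for 30 min with recombinant BMP2, BMP4, BMP6 or BMP7 at 10 ng ml−1. Lysates in SDS buffer were immunoblotted with anti-phospho-SMAD1/5/8. Total SMAD1 and α-tubulin served as loading controls, and bands were quantified by phosphorimager.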

Mus musculus [15] = species: Mus musculus; assay: Inhibition of BMPR1-mediated Smad-8 phosphorylation in BMP6-stimulated mouse BMPR2 deficient PASMC at 4 uM treated 30 mins before BMP6 measured after 30 mins by immunoblot analysis
Mus musculus [16] = species: Mus musculus; assay: Inhibition of ALK2-mediated Id1 promoter activity in BMPR2 deficient mouse PASMC at 10 uM by immunoblot analysis; method in brief: as §3
Danio rerio [17] = species: Danio rerio; assay: Inhibition of BMPR1 in zebrafish assessed as penetrance of moderate embryonic axis dorsalization at 10 uM treated continuously from 2 hrs post-fertilization measured after 48 hrs; design: scale not given: the % may be the effect or the level left; method in brief: as §1
Danio rerio [18] = species: Danio rerio; assay: Inhibition of BMPR1 in zebrafish assessed as penetrance of mild embryonic axis dorsalization at 10 uM treated continuously from 2 hrs post-fertilization measured after 48 hrs; design: scale not given: the % may be the effect or the level left; method in brief: as §1
Danio rerio [19] = species: Danio rerio; assay: Inhibition of BMPR1 in zebrafish assessed as penetrance of moderate embryonic axis dorsalization at 10 uM treated at 2 to 4 hrs post-fertilization measured at 48 hrs; design: scale not given: the % may be the effect or the level left; method in brief: as §1
Mus musculus [20] = species: Mus musculus; assay: Inhibition of BMPR1-mediated Smad-1 phosphorylation in BMP4-stimulated mouse PASMC at 4 uM treated 30 mins before BMP4 challenge measured after 30 mins by immunoblot analysis; method in brief: as §2
Danio rerio [21] = assay: Inhibition of iron-dextran conjugate-induced hepcidin mRNA expression in zebrafish at 23 ug/g, ip by qRT-PCR analysis; assay type: functional, organism-based
Method in brief: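 Adult zebrafish under tricaine were injected intraperitoneally with 10 µl iron-dextran (100 mg ml−1) plus compound (23 µg g−1) or DMSO vehicle; controls received dextran. Livers were taken 3 h later and RNA was extracted with Trizol. Hepcidin mRNA was measured by qRT-PCR and normalised to liver fatty acid binding protein mRNA, with n = 4 per group.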

Mus musculus [22] = species: Mus musculus; assay: Inhibition of BMPR1-mediated Smad-5 phosphorylation in BMP4-stimulated mouse PASMC at 100 to 200 ng/ml treated 30 mins before BMP4 challenge measured after 30 mins by immunoblot analysis; method in brief: as §4
Danio rerio [23] = species: Danio rerio; assay: Inhibition of BMPR1-mediated osteoblast differentiation in zebrafish assessed as decrease in alkaline phosphatase level at 1 to 4 uM treated at 24 hrs post-fertilization measured on day 10 post-fertilization
Danio rerio [24] = species: Danio rerio; assay: Inhibition of BMPR1 in zebrafish assessed as penetrance of normal embryonic axis dorsalization at 10 uM treated at 4 to 8 hrs post-fertilization measured at 48 hrs; design: scale not given: the % may be the effect or the level left
Danio rerio [25] = species: Danio rerio; assay: Inhibition of BMPR1 in zebrafish assessed as penetrance of normal embryonic axis dorsalization at 10 uM treated at 2 to 8 hrs post-fertilization measured at 48 hrs; design: scale not given: the % may be the effect or the level left

Structure (SMILES): c1cc(-c2cnn3cc(-c4ccc(OCCN5CCCCC5)cc4)cnc23)ccn1 [DORSOMORPHIN]
- inhibition (Mus musculus [1]): Active
- Activity (Danio rerio [2]): 100%
- Activity (Danio rerio [3]): 35%
- inhibition (Mus musculus [4]): Active
- Activity (Danio rerio [5]): 81%
- Activity (Danio rerio [6]): 100%
- Activity (Danio rerio [7]): 100%
- Activity (Danio rerio [8]): 15%
- Activity (Danio rerio [9]): Active
- inhibition (Mus musculus [10]): Dose-dependent effect
- Activity (Danio rerio [11]): 19%
- inhibition (Mus musculus [12]): Active
- Activity (Danio rerio [13]): 0%
- inhibition (Mus musculus [14]): Active
- inhibition (Mus musculus [15]): Active
- inhibition (Mus musculus [16]): Dose-dependent effect
- Activity (Danio rerio [17]): 0%
- Activity (Danio rerio [18]): 0%
- Activity (Danio rerio [19]): 90%
- inhibition (Mus musculus [20]): Active
- inhibition (Danio rerio [21]): Active
- inhibition (Mus musculus [22]): Active
- inhibition (Danio rerio [23]): Active
- Activity (Danio rerio [24]): 0%
- Activity (Danio rerio [25]): 0%
